pIC50: −log10 of the molar value. Calls of active or inactive are those of the source. The calls are words filed in the database; no cut-off is given here.
Columns and labels:
O-acyltransferase [1] = biological target: T1, O-acyltransferase (Oryctolagus cuniculus, UniProt G1SFD9); test: In vitro inhibition of acyl coenzyme A:cholesterol acyltransferase (ACAT) from rabbit intestinal microsomes
How it was run: (§1)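 Enzyme source is microsomes from rabbit intestine. Read-out is the concentration giving 50% inhibition of ACAT activity (IC50, nM). Some IC50 values were estimated relative to the IC50 of a reference inhibitor tested on the same enzyme batch.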

[2] = In vitro inhibitory activity against acetylated LDL-induced accumulation of cholesteryl esters in mouse peritoneal macrophages; assay type: functional
How it was run: (§2)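 Mouse peritoneal macrophages were exposed to acetylated LDL, which induces accumulation of cholesteryl esters. Read-out is the IC50 (nM) for inhibiting that accumulation. Values given in parentheses are percent inhibition at the concentration indicated.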

Rattus norvegicus [3] = test: In vivo hypocholesterolemic activity in cholesterol-fed rats by oral administration in a cholesterol enriched diet; assay type: functional
How it was run: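 Rats were fed a cholesterol-enriched diet, and compound was given orally as an admixture in that diet. Read-out is plasma total cholesterol against control, expressed as ED50 (the dose reducing it by 50%) or as percent reduction at the stated dose. Significance was tested by unpaired, two-tailed Student's t-test.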

Rattus norvegicus [4] = test: Percent reduction in cholesterol levels in rats at >0.1 mg/kg; inactive; assay type: functional, organism-based
How it was run: (§3)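 In cholesterol-fed rats, compound was given orally either as a dietary admixture or by gavage in PEG400. Read-out is the percent reduction of plasma total cholesterol versus control at the dose indicated. Significance was assessed by unpaired, two-tailed Student's t-test.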

O-acyltransferase [5] = biological target: T1, O-acyltransferase; test: In vitro inhibitory activity against Acyl coenzyme A:cholesterol acyltransferase from rabbit intestinal microsomes; assay type: functional; how it was run: as §1
Rattus norvegicus [6] = test: Percent reduction in cholesterol levels in rats at >1 mg/kg; assay type: functional; how it was run: as §3
Rattus norvegicus [7] = test: Percent reduction in cholesterol levels in rats at <0.1 mg/kg; assay type: functional; how it was run: as §3
Rattus norvegicus [8] = test: In vivo hypocholesterolemic activity in cholesterol-fed rats by oral administration by gavage in PEG400 as a vehicle; assay type: functional
How it was run: (§4)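 Cholesterol-fed rats were dosed orally by gavage with PEG400 as vehicle. Plasma total cholesterol was compared with control and reported as ED50 (the dose reducing it by 50%) or as percent reduction at the dose given. Significance was tested by unpaired two-tailed Student's t-test.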

Rattus norvegicus [9] = test: Percent reduction in cholesterol levels in rats at <0.1 mg/kg; inactive; assay type: functional, organism-based; details: in the assay text read “>0.1 mg/kg” for “<0.1 mg/kg”; how it was run: as §3
Rattus norvegicus [10] = test: Percent reduction in cholesterol levels in rats at >0.1 mg/kg; assay type: functional; how it was run: as §3
[11] = In vitro inhibitory activity against acetylated LDL-induced accumulation of cholesteryl esters in mouse peritoneal macrophages at <10 nM concentration; assay type: functional; how it was run: as §2
Rattus norvegicus [12] = test: Percent reduction in cholesterol levels in rats at <0.01 mg/kg; assay type: functional; how it was run: as §3
Rattus norvegicus [13] = test: Percent reduction in cholesterol levels in rats at 0.01 mg/kg; assay type: functional; how it was run: as §3
Rattus norvegicus [14] = test: Percent reduction in cholesterol levels in rats at 0.032 mg/kg; assay type: functional; how it was run: as §3
[15] = Adrenal toxicity in rabbits at 5 mg/kg i.v., expressed as drug-induced necrosis; + indicates necrosis observed; assay type: organism-based, Oryctolagus cuniculus; set-up: dose 5 mg/kg, route intravenous; details: rabbit, in vivo, iv
How it was run: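 Rabbits (n = 2) given a single 5 mg/kg iv dose as a solution in PEG400. Adrenal glands were examined for drug-induced necrosis of zona fasciculata cortical cells at 24 h after dosing. Each result is scored against controls as observed (+) or not observed (-).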

Rattus norvegicus [16] = test: In vivo hypocholesterolemic activity in cholesterol-fed rats by oral administration of compound by gavage in PEG400 as a vehicle; inactive at >1; assay type: functional, organism-based; how it was run: as §4
Rattus norvegicus [17] = test: Percent reduction in cholesterol levels in rats at <1 mg/kg; assay type: functional; how it was run: as §3

T1 sequence (G1SFD9 1-524): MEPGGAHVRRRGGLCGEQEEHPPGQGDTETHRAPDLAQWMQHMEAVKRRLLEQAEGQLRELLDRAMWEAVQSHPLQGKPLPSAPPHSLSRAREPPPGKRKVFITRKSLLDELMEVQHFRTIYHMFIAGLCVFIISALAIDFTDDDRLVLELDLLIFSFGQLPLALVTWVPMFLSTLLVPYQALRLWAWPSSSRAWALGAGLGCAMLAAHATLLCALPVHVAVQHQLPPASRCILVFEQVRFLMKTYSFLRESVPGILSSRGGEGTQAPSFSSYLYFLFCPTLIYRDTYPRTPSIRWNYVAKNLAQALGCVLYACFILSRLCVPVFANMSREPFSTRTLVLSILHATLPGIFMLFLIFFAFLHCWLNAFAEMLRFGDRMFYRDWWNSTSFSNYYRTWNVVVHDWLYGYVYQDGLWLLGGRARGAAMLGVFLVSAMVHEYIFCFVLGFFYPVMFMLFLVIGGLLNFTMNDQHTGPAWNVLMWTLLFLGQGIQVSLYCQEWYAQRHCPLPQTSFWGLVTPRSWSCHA

SMILES | pIC50 (O-acyltransferase [1]) | pIC50 [2] | ED50 (Rattus norvegicus [3]) [mg/kg] | ED50 (Rattus norvegicus [8]) [mg/kg] | also measured
CSc1cc(C)nc(SC)c1NC(=O)N(Cc1ccc(Oc2ccc(F)cc2)cc1)Cc1c(C)cccc1C | – | 7.68 | – | – | pIC50 (O-acyltransferase [5]): 7.59
COc1cc(C)nc(OC)c1NC(=O)N(Cc1ccc(Oc2ccc(F)cc2)cc1)C1CCCCCC1 | 7.48 | 6.46 | 0.032 | 4.5 | –
CSc1cc(C)nc(S(C)(=O)=O)c1NC(=O)N(Cc1ccc(Oc2ccc(F)cc2)cc1)C1CCCCCC1 | 7.11 | 7.82 | > 0.1 | – | Reduction (Rattus norvegicus [9]): inactive
Cc1cc(S(C)(=O)=O)c(NC(=O)N(Cc2ccc(Oc3ccc(F)cc3)cc2)C2CCCCCC2)c(Cl)n1 | 7.52 | 6.46 | > 0.1 | > 1 | Reduction (Rattus norvegicus [6]): 34%; Reduction (Rattus norvegicus [10]): 46%
COc1nc(C)ccc1NC(=O)N(Cc1ccc(Oc2ccc(F)cc2)cc1)C1CCCCCC1 | 7.41 | – | > 0.1 | – | Reduction (Rattus norvegicus [4]): inactive
CSc1cc(C)nc(SC)c1NC(=O)N(Cc1ccc(Oc2ccc(Br)cc2)cc1)C1CCCCCC1 | 7.55 | > 8.00 | 0.02 | – | Inhibition [11]: 75%
Cc1cc(C)c(NC(=O)N(Cc2ccc(Oc3ccc(F)cc3)cc2)C2CCCCCC2)c(C)c1 | 7.60 | 7.10 | 0.045 | 5.3 | –
CSc1cc(C)nc(SC)c1NC(=O)N(CCCc1ccccc1)Cc1ccc(Oc2ccc(F)cc2)cc1 | 7.55 | 7.40 | 0.025 | – | –
O=C(Nc1c(F)cc(F)cc1F)N(Cc1ccccc1)Cc1cccc(-c2cc[nH]n2)c1 | – | 5.13 | – | – | –
CSc1cc(C)nc(SC)c1NC(=O)N(Cc1cccc(Oc2ccc(F)cc2)c1)C1CCCCCC1 | 7.14 | 8.54 | < 0.1 | – | –
COc1nc(C)cc(SC)c1NC(=O)N(Cc1ccc(Oc2ccc(F)cc2)cc1)C1CCCCCC1 | 7.54 | 7.89 | < 0.032 | 1.4 | Reduction (Rattus norvegicus [14]): 62%
Cc1cc(C)c(NC(=O)N(Cc2ccc(Oc3ccc(F)cc3)cc2)C2CCCCCC2)c(C)n1 | 7.21 | 6.62 | 0.044 | 0.77 | –
COc1ccc(CN(Cc2ccc(Oc3ccc(F)cc3)cc2)C(=O)Nc2c(SC)cc(C)nc2SC)cc1 | 7.54 | – | > 0.1 | – | Reduction (Rattus norvegicus [10]): 24%
CSc1cc(C)nc(SC)c1NC(=O)N(Cc1ccc(Oc2ccc(F)cc2)cc1)C1CCCCCC1 | – | 7.32 | 0.034 | 0.11 | Toxicity [15]: necrosis observed
Cc1cc(S(C)(=O)=O)c(NC(=O)N(Cc2ccc(Oc3ccc(F)cc3)cc2)C2CCCCCC2)c(S(C)(=O)=O)n1 | 7.35 | 6.67 | 0.068 | 0.63 | –
CSc1cc(C)nc(Cl)c1NC(=O)N(Cc1ccc(Oc2ccc(F)cc2)cc1)C1CCCCCC1 | 7.34 | 7.33 | 0.022 | 0.17 | Toxicity [15]: necrosis observed
CSc1cc(C)nc(SC)c1NC(=O)N(Cc1ccccc1)Cc1cccc(-c2cc[nH]n2)c1 | – | 6.46 | – | – | –
CSc1nc(C)nc(SC)c1NC(=O)N(Cc1ccc(Oc2ccc(F)cc2)cc1)C1CCCCCC1 | 7.25 | 7.70 | 0.069 | 0.45 | Toxicity [15]: necrosis observed
CSc1cc(C)nc(SC)c1NC(=O)N(Cc1ccc(Oc2ccc(F)cc2)cc1)C1CCOCC1 | 7.34 | – | < 0.1 | – | Reduction (Rattus norvegicus [7]): 58%
CSc1cc(C)nc(C)c1NC(=O)N(Cc1ccc(Oc2ccc(F)cc2)cc1)C1CCCCCC1 | 7.05 | 7.46 | – | < 1 | Reduction (Rattus norvegicus [17]): 72%
CCOCCN(Cc1ccc(Oc2ccc(F)cc2)cc1)C(=O)Nc1c(SC)cc(C)nc1SC | 7.62 | – | > 0.1 | – | Reduction (Rattus norvegicus [10]): 26%

Continued, in another order:

pIC50 (O-acyltransferase [1]) | pIC50 [2] | SMILES | ED50 (Rattus norvegicus [3]) [mg/kg] | ED50 (Rattus norvegicus [8]) [mg/kg] | also measured
7.72 | 6.59 | CSc1cc(C)nc(SC)c1NC(=O)N(Cc1ccc(Oc2ccc(F)cc2)cc1)[C@@H](C)c1ccccc1 | > 0.1 | – | Reduction (Rattus norvegicus [4]): inactive
7.92 | 6.46 | CSc1nc(C)cc(Cl)c1NC(=O)N(Cc1ccc(Oc2ccc(F)cc2)cc1)C1CCCCCC1 | < 0.1 | > 1 | Reduction (Rattus norvegicus [6]): 48%; Reduction (Rattus norvegicus [7]): 77%
7.80 | 8.21 | CSc1cc(C)nc(SC)c1NC(=O)N(CCc1ccccc1)Cc1ccc(Oc2ccc(F)cc2)cc1 | 0.016 | 2.7 | –
8.04 | > 8.00 | CSc1cc(C)nc(SC)c1NC(=O)N(Cc1ccccc1)Cc1ccc(Oc2ccc(F)cc2)cc1 | < 0.01 | – | Reduction (Rattus norvegicus [12]): 58%; Inhibition [11]: 77%
7.72 | – | Cc1ccc(NC(=O)N(Cc2ccc(Oc3ccc(F)cc3)cc2)C2CCCCCC2)c(Cl)n1 | > 0.1 | – | –
7.85 | – | Cc1cc(Cl)c(NC(=O)N(Cc2ccc(Oc3ccc(F)cc3)cc2)C2CCCCCC2)c(Cl)n1 | > 0.1 | – | Reduction (Rattus norvegicus [10]): 38%
7.64 | > 8.00 | CSc1cc(C)nc(SC)c1NC(=O)N(Cc1ccc(Oc2ccc(F)cc2)cc1)C1CCCCC1 | < 0.01 | – | Reduction (Rattus norvegicus [13]): 63%; Inhibition [11]: 61%
8.00 | 7.85 | CSc1cc(C)nc(SC)c1NC(=O)N(Cc1ccccc1)Cc1ccc(Oc2ccc(Br)cc2)cc1 | 0.011 | < 0.1 | Reduction (Rattus norvegicus [7]): 54%
7.72 | 6.96 | CSc1cc(C)nc(SC)c1NC(=O)N(Cc1ccc(Oc2ccc(F)cc2)cc1)[C@H](C)c1ccccc1 | 0.095 | 4.6 | –
7.62 | 7.28 | CSc1cc(C)nc(SC)c1NC(=O)N(Cc1ccc(Oc2ccc(F)cc2)cc1)C(C)(C)c1ccccc1 | – | – | ED50 (Rattus norvegicus [16]): inactive
